SENP6 block = blocks the human protease SENP6. Q9GZR1. Recombinant SENP6 catalytic domain, aminoluciferin luminescence. inhibition, % at 10 µM. 1.8% of 330,000 active;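 active = inhibition above about 50% at the single tested dose, limit read from the data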
Target sequence (Q9GZR1 628-1112 limits assumed): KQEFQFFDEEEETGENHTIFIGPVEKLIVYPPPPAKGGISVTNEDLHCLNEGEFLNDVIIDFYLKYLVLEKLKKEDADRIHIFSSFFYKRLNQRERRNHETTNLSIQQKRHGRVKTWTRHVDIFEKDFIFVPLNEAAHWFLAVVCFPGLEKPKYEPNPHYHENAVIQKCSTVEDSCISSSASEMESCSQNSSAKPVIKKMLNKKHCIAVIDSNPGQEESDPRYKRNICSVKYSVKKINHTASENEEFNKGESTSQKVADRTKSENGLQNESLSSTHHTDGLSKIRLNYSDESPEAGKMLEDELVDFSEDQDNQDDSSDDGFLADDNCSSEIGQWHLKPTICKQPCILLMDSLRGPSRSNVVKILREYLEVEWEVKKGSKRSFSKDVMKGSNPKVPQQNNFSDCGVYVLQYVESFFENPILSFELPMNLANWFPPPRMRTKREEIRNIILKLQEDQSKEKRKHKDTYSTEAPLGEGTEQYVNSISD
SENP8 block-1 = inhibitors of human SENP8 protease; Q96LD8; purified SENP8, Z-RLRGG-aminoluciferin cleavage, luminescence; inhibition, % at 10 µM; 1.2% of 330,000 active; AID 2540; in the data active = inhibition above about 50%
SENP8 block-2 = SENP8 (human) protease inhibition. inhibition, % at 20 µM. 0.64% of 360,000 active. Q96LD8. recombinant SENP8, Nedd8 substrate fluorescence; in the data active = inhibition mostly above about 40%, no sharp cut-off; inactive = mostly below about 27%
UBC13 inh = blocks human UBC13 polyubiquitin chain formation. TR-FRET. P61088. 0.47% of 330,000 active. AID 485273. inhibition, % at 20 µM; in the data active = inhibition above about 45%, passing the limit was not always enough
Target sequence (P61088 whole entry, looked up): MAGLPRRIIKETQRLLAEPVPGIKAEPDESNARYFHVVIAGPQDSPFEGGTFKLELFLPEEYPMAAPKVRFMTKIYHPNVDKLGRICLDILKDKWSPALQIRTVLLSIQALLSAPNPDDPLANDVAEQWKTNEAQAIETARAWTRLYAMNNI
SENP7 block = SENP7 protease inhibition; Q9BQF6; recombinant SENP7, Z-RLRGG-aminoluciferin luminescence, 40 min; inhibition, % at 5 µM; 1.5% of 330,000 active; AID 434973;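 active = inhibition above about 50% at the single test dose, limit read from the data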
Apaf1 inhib = human Apaf-1 inhibition. O14727. reconstituted apoptosome caspase-3 activity, DEVD-Rh110 fluorescence. inhibition, % at 20 µM. 0.71% of 330,000 active. AID 489030; active = inhibition of at least 40% at 20 µM
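detection = Rh110 fluorescence intensity | test system = biochemical Apaf-1 apoptosome reconstitution | also added = cytochrome c and DEVD-Rh110 substrate | schedule = 30 min plus 50 min, RT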
Casp3 counter = inhibits human caspase-3 in UBC13 counter-screen. shares compounds with UBC13 inh. Recombinant caspase-3, Caspase-Glo 3/7 luminescence, 60 min. inhibition, % at 20 µM. 4% of 1,400 active;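 active = mean inhibition across replicates above about 26%, limit read from the data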
UBC13 conf = confirmation of human UBC13 polyubiquitin inhibitors; shares compounds with UBC13 inh; UBC13 polyubiquitination, TR-FRET, biochemical; inhibition, % at 10 µM; 68% of 1,400 active; AID 488859; in the data active = inhibition above about 45%
Apaf-1 inh conf = Apaf-1 inhibition, single-dose confirmed; inhibition, % at 20 µM; shares compounds with Apaf1 inhib; AID 504614; reconstituted apoptosome, caspase-3 DEVD-Rh110 fluorescence; 25% of 1,800 active;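 active = mean inhibition of at least 40% at 20 µM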
Rh110 interf inh = counter-screen for Apaf-1 inhibitors: fluorescence interference; shares compounds with Apaf1 inhib; Rh110 fluorescence interference, quenched caspase reaction; activation (fluorescence interference), % at 20 µM; 1,800 tested, under 10 active; AID 504615;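 active = signal rise of 40% or more at 20 µM, treated as a fluorescence artifact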
Fluor interf inh = Apaf-1 inhibitor counter-screen fluorescence artifact. AID 588538. shares compounds with Apaf1 inhib. IC50, µM. 460 tested, under 10 active. fluorescence interference counterscreen, Apaf-1 assay format; call rule not given here
Large screens that a line does not name were inactive (follow-up assays come after a bar, where shown). The list is not random: actives were taken first. Their share in the collection is about 3.1%.

CCC1(c2ccccc2)NC(=O)N(CC(=O)Nc2cc(Cl)ccc2N2CCN(C)CC2)C1=O (stereo not drawn)	UBC13 inh 86.9, Apaf1 inhib 58.2 | Casp3 counter inactive | UBC13 conf 65.8 | Apaf-1 inh conf inactive | Rh110 interf inh inactive
Cn1c(=O)c2cc(NC(=O)NCCc3ccccc3)ccc2n1Cc1ccc(F)cc1	none (no result: SENP6 block, SENP8 block-1, UBC13 inh, SENP7 block, Apaf1 inhib)
Cc1ccc(Cl)cc1-c1cc(C(=O)Nc2ccc(F)cc2)[nH]n1	none (no result: SENP6 block, SENP8 block-1, UBC13 inh, SENP7 block, Apaf1 inhib)
O=C(COc1ccccc1)Nc1ncccn1	none
Cc1nn(C)c(C)c1/C=N/NC(=O)c1csc2ccccc12	none (no result: SENP8 block-2)
O=C(NC(=S)Nc1ccc(N2CCOCC2)c(Cl)c1)c1cccs1	none
C#CCOCCOCCOCCNc1nc(N2CCN(C(=O)C([C@@H](C)O)n3cc([C@@H](N)CCCCN)nn3)CC2)nc(N2CCN(C(=O)[C@H](CO)n3cc([C@@H](N)C(C)C)nn3)CC2)n1 (stereo partly drawn)	UBC13 inh 105, Apaf1 inhib 53 | Casp3 counter inactive | UBC13 conf 111 | Apaf-1 inh conf inactive | Rh110 interf inh inactive
COc1cc2nc(N3CCNCC3)nc(N)c2cc1OC	UBC13 inh 107, Apaf1 inhib 61 | Casp3 counter inactive | UBC13 conf 118 | Apaf-1 inh conf 66 | Rh110 interf inh inactive | Fluor interf inh inactive
COc1cccc(-c2sc3ccccc3c2-c2ccc(OCCN(C)C)cc2)c1	UBC13 inh 80, Apaf1 inhib 76 | Casp3 counter inactive | UBC13 conf 79 | Apaf-1 inh conf inactive | Rh110 interf inh inactive
C#CCOCCOCCOCCNc1nc(N2CCN(C(=O)C([C@@H](C)O)n3cc([C@@H](N)CCCCN)nn3)CC2)nc(N2CCN(C(=O)[C@H](CCCN=C(N)N)n3cc(C(N)[C@@H](C)CC)nn3)CC2)n1 (stereo partly drawn)	UBC13 inh 101, Apaf1 inhib 46 | Casp3 counter inactive | UBC13 conf 111 | Apaf-1 inh conf inactive | Rh110 interf inh inactive
COC(=O)C1=CN(c2ccc(OC)cc2OC)C(N)=C(C#N)C1c1ccccc1F (stereo not drawn)	none (no result: SENP6 block, SENP8 block-1, UBC13 inh, SENP7 block, Apaf1 inhib)
CCN(CC)CCOc1ccc(/C(=C(/Cl)c2ccccc2)c2ccccc2)cc1	UBC13 inh 73.4, Apaf1 inhib 64.9 | Casp3 counter inactive | UBC13 conf 56.3 | Apaf-1 inh conf inactive | Rh110 interf inh inactive
CC(C)(C)c1ccc(C(O)CCCN2CCC(C(O)(c3ccccc3)c3ccccc3)CC2)cc1 (stereo not drawn)	UBC13 inh 67, Apaf1 inhib 53 | Casp3 counter inactive | UBC13 conf 56 | Apaf-1 inh conf inactive | Rh110 interf inh inactive
C#CCOCCOCCOCCNc1nc(N2CCN(C(=O)[C@H](Cc3cc4ccccc4[nH]3)n3cc([C@@H](N)C(C)CC)nn3)CC2)nc(N2CCN(C(=O)[C@H](CCCCN)n3cc([C@@H](N)CC(C)C)nn3)CC2)n1 (stereo partly drawn)	UBC13 inh 98, Apaf1 inhib 41 (no result: SENP8 block-2) | Casp3 counter inactive | UBC13 conf 116 | Apaf-1 inh conf inactive | Rh110 interf inh inactive
COC(=O)COc1cccc(NC(=O)c2cc(OC)cc(OC)c2)c1	none
Cc1ccc2nc(-c3ccc(NC(=S)NC4CC(C)(C)NC(C)(C)C4)cc3)sc2c1	UBC13 inh 91, Apaf1 inhib 50 | Casp3 counter inactive | UBC13 conf 96 | Apaf-1 inh conf 42 | Rh110 interf inh inactive | Fluor interf inh inactive
CCN(CC)CCOC(=O)c1ccc(N/C=C(/C#N)c2nc(-c3ccc(OC)c(OC)c3)cs2)cc1	UBC13 inh 117, Apaf1 inhib 55 | Casp3 counter inactive | UBC13 conf 138 | Apaf-1 inh conf 67 | Rh110 interf inh inactive | Fluor interf inh inactive
COc1cccc(-c2sc3ccccc3c2-c2ccc(OCCN3CCCCC3)cc2)c1	UBC13 inh 69, Apaf1 inhib 64 | Casp3 counter inactive | UBC13 conf 62 | Apaf-1 inh conf inactive | Rh110 interf inh inactive
CN(CC(=O)NC(=O)NCc1ccccc1)CC(=O)Nc1ccc(Cl)c(C(F)(F)F)c1	none
CC[C@H](C)Cc1cn([C@@H](CCCN=C(NC(=O)OC(C)(C)C)NC(=O)OC(C)(C)C)C(=O)NCCCCCCCCCCC(=O)N2CCN(C(=O)OC(C)(C)C)CC2)nn1	UBC13 inh 54, Apaf1 inhib 57 | Casp3 counter inactive | UBC13 conf inactive | Apaf-1 inh conf inactive | Rh110 interf inh inactive
COc1ccc(C(=O)O/N=C(\N)c2ccncc2)cc1OC	none
COc1ccc(-c2ccc(CN3C(C(C)C)C(=O)N(Cc4cn(Cc5ccco5)nn4)CCS3(=O)=O)cc2)cn1 (stereo not drawn)	none (no result: SENP6 block, SENP8 block-1, UBC13 inh, SENP7 block, Apaf1 inhib)
C/C=C/c1ccc2c(c1)O[C@H](CN(C)CC1CCOCC1)[C@@H](C)CN([C@H](C)CO)S2(=O)=O	none (no result: SENP6 block, SENP8 block-1, UBC13 inh, SENP7 block, Apaf1 inhib)
Cc1ccsc1C(=O)N1CCC1(C)C(=O)NS(=O)(=O)c1ccccc1C(F)(F)F (stereo not drawn)	none (no result: SENP6 block, SENP8 block-1, UBC13 inh, SENP7 block, Apaf1 inhib)
CCCCNC(=O)C1C(c2ccccc2)=Nc2ccccc2N1C(=O)c1ccc(C)cc1 (stereo not drawn)	none (no result: SENP6 block, SENP8 block-1, UBC13 inh, SENP7 block, Apaf1 inhib)
Cc1cc(C2=NNC(=NC3CCCCC3)SC2)c(C)n1-c1c(C)n(C)n(-c2ccccc2)c1=O	none
COC(=O)C1=CN(c2ccc(N3CCOCC3)cc2)C(N)=C(C#N)C1c1cccc(F)c1 (stereo not drawn)	none (no result: SENP6 block, SENP8 block-1, UBC13 inh, SENP7 block, Apaf1 inhib)
CCC(=O)N1CCC1(C)C(=O)Nc1cc(-c2ccccc2)nn1C (stereo not drawn)	none (no result: SENP6 block, SENP8 block-1, UBC13 inh, SENP7 block, Apaf1 inhib)

Bioassay records: PubChem BioAssay, Sanford-Burnham Center for Chemical Genomics
